Results collected from several papers.

| Compound | tested on | test | test system | conditions | endpoint | value |
| --- | --- | --- | --- | --- | --- | --- |
| Cc1cc2cc(O)cc(O)c2c(=O)o1 | K562 | cell growth or viability | – | – | IC50 | 19 µM |
| C[C@@H]1Cn2ncc(-c3ccc(C(=O)N4CCCc5ccccc54)cc3)c2CN1C(=O)[C@H](C)c1ccccc1 | Broad substrate specificity ATP-binding cassette transporter ABCG2 (ABCG2, Homo sapiens, UniProt Q9UNQ0) | – | dog, MDCK-MDR1 | – | Papp B→A | 13.4 ×10⁻⁶ cm/s |
| Cc1noc(C)c1Cn1cc(N2C(=O)CN(Cc3cccc(O)c3)C2=O)cn1 | – | – | male Sprague-Dawley rat, plasma | oral, 100 mg/kg, 1 h | concentration | 30.5 ng/mL |
| Cc1nnc(SCC(=O)Nc2ccc(Br)cc2)nc1O | K562 | cell growth or viability | – | – | IC50 | > 200 µM |
| CCOC(=O)[C@@]12C[C@@H]1[C@@H](n1ccc3c(NC)nc(C#Cc4ccc(Cl)s4)nc31)[C@H](O)[C@@H]2O | – | – | male Sprague-Dawley rat, plasma | oral, 1 mg/kg, 15 min | concentration | 5.75 ng/mL |
| COc1cccc(-c2n[nH]c(SCc3ccccn3)n2)c1OC | – | – | female Sprague-Dawley rat, plasma | intravenous, 1 mg/kg, 10 min, single dose | concentration | 2680 ng/mL |
| CN1CCN=C1c1ccc(NC(=O)c2ccc(C(=O)Nc3ccc(C4=NCCN4C)cc3)cc2)cc1 | K562 | cell growth or viability | – | – | IC50 | 171 µM |
| CCc1cc(-c2noc(-c3cc(OC)nc(C4CCCC4)c3)n2)cc(C)c1OC[C@@H](O)CO | – | – | Wistar rat, plasma | oral, 0.3 mg/kg, 3 h, single dose | concentration | 16.7 ng/mL |
| COc1ccc2c(=O)n(C)c(-c3ccccc3)nc2c1 | – | – | male Sprague-Dawley rat, lung | oral, 30 mg/kg, 2 h | concentration | 2.13 ng/mL |
